The source made the active and inactive calls. The rule behind the calls is not given here.
Key:
[1] = biological target: T1, Mast/stem cell growth factor receptor Kit (Homo sapiens, UniProt P10721, T670I); assay: Inhibition of TEL fused wild type c-KIT T670I mutant (unknown origin) transfected in mouse BaF3 cells assessed as reduction in phosphorylation at Y703 residue after 2 hrs by Western blot analysis; assay type: cell-based
[2] = system: Mast/stem cell growth factor receptor Kit (Homo sapiens), P10721 [UNDEFINED MUTATION]; assay: Inhibition of c-KIT 560 to 578 deletion/T670I double mutant in human GISTT1 cells assessed as reduction in c-KIT autophosphorylation at Y823 residue at 0.1 uM to 3 uM after 1 hr by Western blot analysis; assay type: cell-based
Chain of Mast/stem cell growth factor receptor Kit (Homo sapiens), P10721 [UNDEFINED MUTATION] (P10721 whole entry, looked up, stated change not applied): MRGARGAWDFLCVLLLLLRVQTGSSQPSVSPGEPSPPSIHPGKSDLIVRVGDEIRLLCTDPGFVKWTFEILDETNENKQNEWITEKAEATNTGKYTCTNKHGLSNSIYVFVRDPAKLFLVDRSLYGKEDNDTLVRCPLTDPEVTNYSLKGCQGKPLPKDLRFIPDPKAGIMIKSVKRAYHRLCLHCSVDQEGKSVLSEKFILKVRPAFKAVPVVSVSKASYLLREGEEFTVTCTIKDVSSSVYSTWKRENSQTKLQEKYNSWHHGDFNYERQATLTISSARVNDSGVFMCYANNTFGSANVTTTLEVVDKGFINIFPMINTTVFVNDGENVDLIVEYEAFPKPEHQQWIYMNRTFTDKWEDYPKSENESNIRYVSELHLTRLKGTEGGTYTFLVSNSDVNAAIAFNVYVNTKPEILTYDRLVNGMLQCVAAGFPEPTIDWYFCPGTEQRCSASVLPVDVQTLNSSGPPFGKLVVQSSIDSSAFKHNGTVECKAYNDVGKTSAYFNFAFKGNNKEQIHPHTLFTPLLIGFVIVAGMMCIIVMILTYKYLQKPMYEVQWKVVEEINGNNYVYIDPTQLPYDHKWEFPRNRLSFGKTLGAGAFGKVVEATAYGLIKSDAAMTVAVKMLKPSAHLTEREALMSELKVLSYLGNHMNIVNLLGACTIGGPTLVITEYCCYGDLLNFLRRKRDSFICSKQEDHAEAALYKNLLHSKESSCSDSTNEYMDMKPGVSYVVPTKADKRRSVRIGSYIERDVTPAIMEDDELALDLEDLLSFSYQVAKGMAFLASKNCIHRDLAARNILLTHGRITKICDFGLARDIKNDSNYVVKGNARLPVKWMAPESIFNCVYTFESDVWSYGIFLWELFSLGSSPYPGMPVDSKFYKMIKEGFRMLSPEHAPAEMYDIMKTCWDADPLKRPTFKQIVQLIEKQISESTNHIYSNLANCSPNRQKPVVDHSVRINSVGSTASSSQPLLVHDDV
Outline: (§1)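 Serial compound dilutions applied for 1 h to GIST-T1, GIST-T1-T670I (CRISPR/Cas9 T670I knock-in, clone confirmed by Sanger sequencing) or GIST-5R cells in DMEM with 10% FBS. Cells then lysed and phospho-proteins detected by standard Western blotting.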

[3] = system: Mus musculus; assay: Inhibition of ERK phosphorylation at T202/Y204 residue in tumor of human GIST5R cells xenografted in nude mouse at 100 mg/kg, po administered as single dose and measured at 2 hrs; assay type: functional, organism-based
Outline: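 Female nu/nu mice bearing subcutaneous GIST-5R tumors (cells in Matrigel, right flank) given one oral dose of 100 mg/kg in 0.5% methylcellulose/0.4% Tween80. Tumors collected over a 2 h time course. p-c-KIT, p-ERK and p-AKT measured alongside plasma drug levels.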

[4] = AUC (0 to t) in mouse at 1 mg/kg, iv measured after 2 to 720 mins by LC-tandem mass spectrometry analysis; assay type: ADME, organism-based; conditions: in vivo
Outline: (§2)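 Mice dosed 1 mg/kg i.v. or 10 mg/kg p.o.; plasma drug levels by LC-MS/MS, parameters by noncompartmental analysis; values not from triplicate testing.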

[5] = biological target: Casein kinase I isoform alpha (Homo sapiens, UniProt P48729); assay: Binding affinity to wild-type human partial length CSNK1A1 (M1 to L301 residues) expressed in mammalian expression system assessed as enzyme remaining activity at 1 uM by Kinomescan assay relative to control
Chain of Casein kinase I isoform alpha (P48729 2-337 limits assumed): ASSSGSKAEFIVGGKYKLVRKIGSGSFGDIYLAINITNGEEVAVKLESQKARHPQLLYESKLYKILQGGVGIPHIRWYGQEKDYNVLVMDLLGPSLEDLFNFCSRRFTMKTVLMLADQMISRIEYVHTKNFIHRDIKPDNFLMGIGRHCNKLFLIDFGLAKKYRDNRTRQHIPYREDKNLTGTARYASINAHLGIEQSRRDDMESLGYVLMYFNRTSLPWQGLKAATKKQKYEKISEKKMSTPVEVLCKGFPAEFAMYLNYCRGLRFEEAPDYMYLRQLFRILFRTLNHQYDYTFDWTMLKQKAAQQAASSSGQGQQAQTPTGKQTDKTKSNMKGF
Outline: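 KINOMEscan competition binding panel of 468 kinases and mutants, compound at 1 μM; binding reported as percent of control.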

[6] = system: Mast/stem cell growth factor receptor Kit (Homo sapiens), P10721 [UNDEFINED MUTATION]; assay: Inhibition of c-KIT 560 to 578 deletion/T670I double mutant in human GIST5R cells assessed as reduction in ERK phosphorylation at T202/Y204 residue at 0.1 uM to 3 uM after 1 hr by Western blot analysis; assay type: cell-based; outline: as §1
[7] = Antitumor activity against human GIST5R cells xenografted in nude mouse assessed as tumor growth inhibition at 100 mg/kg, po administered […] via gavage for 28 days relative to control; assay type: functional; conditions: 672 h, read-out: TGI
Outline: (§3)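 Female nu/nu mice (5 weeks old) given subcutaneous right-flank GIST-5R cells in Matrigel. Dosing began at tumors of 200-400 mm3; randomized, 4 mice per group. Daily oral dosing (QD) at 25, 50 or 100 mg/kg in 0.5% methylcellulose/0.4% Tween80, or vehicle alone, for 28 days. Body weight and tumor volume, (W²×L)/2, measured daily; mean±SEM.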

[8] = system: Mast/stem cell growth factor receptor Kit (Homo sapiens), P10721 [V559D,V654A]; assay: Inhibition of TEL fused c-KIT V654A/V559D double mutant (unknown origin) transfected in mouse BAF3 cells assessed as growth inhibition after 72 hrs by CCK8 assay; assay type: cell-based
Chain of Mast/stem cell growth factor receptor Kit (Homo sapiens), P10721 [V559D,V654A] (P10721 whole entry V559D/V654A, the tested form may be a part): as the sequence (P10721 whole entry, looked up, stated change not applied) above, with V559D, V654A counted along it
Outline: (§4)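 Tel-c-KIT-transformed BaF3 lines (IL-3 independent) kept in RPMI 1640 with 10% FBS, 2% L-glutamine and pen/strep. Cells at 1.5 to 5 × 10^4 cells/mL mixed with graded compound and incubated 72 h at 37 °C, 5% CO2. Viability by CCK-8 absorbance at 450 nm, normalized to DMSO. GI50 from dose–response fit.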

[9] = Oral bioavailability in mouse at 10 mg/kg measured after 5 to 720 mins by LC-tandem mass spectrometry analysis; assay type: ADME, organism-based; conditions: in vivo
[10] = system: Mast/stem cell growth factor receptor Kit (Homo sapiens), P10721 [V559A]; assay: Inhibition of TEL fused c-KIT V559A mutant (unknown origin) transfected in mouse BAF3 cells assessed as growth inhibition after 72 hrs by CCK8 assay; assay type: cell-based; outline: as §4
Chain of Mast/stem cell growth factor receptor Kit (Homo sapiens), P10721 [V559A] (P10721 whole entry V559A, the tested form may be a part): as the sequence (P10721 whole entry, looked up, stated change not applied) above, with V559A counted along it

[11] = system: Mast/stem cell growth factor receptor Kit (Homo sapiens), P10721 [N822K]; assay: Inhibition of TEL fused c-KIT N822K mutant (unknown origin) transfected in mouse BAF3 cells assessed as growth inhibition after 72 hrs by CCK8 assay; assay type: cell-based; outline: as §4
Chain of Mast/stem cell growth factor receptor Kit (Homo sapiens), P10721 [N822K] (P10721 whole entry N822K, the tested form may be a part): as the sequence (P10721 whole entry, looked up, stated change not applied) above, with N822K counted along it

[12] = system: Homo sapiens; assay: Antitumor activity against human GIST5R cells xenografted in po dosed nude mouse assessed as reduction in tumor size administered […] via gavage for 28 days post tumor inoculation; assay type: functional, organism-based; outline: as §3
[13] = Apparent clearance in mouse at 10 mg/kg, po measured after 5 to 720 mins by LC-tandem mass spectrometry analysis; assay type: ADME, organism-based; conditions: in vivo, read-out: CL(app) (converted); outline: as §2
[14] = system: Mast/stem cell growth factor receptor Kit (Homo sapiens), P10721 [UNDEFINED MUTATION]; assay: Inhibition of c-KIT 560 to 578 deletion/T670I double mutant in human GISTT1 cells assessed as reduction in S6 phosphorylation at S235/S236 residue at 0.1 uM to 3 uM after 1 hr by Western blot analysis; assay type: cell-based; outline: as §1
[15] = Cmax in Sprague-Dawley rat at 1 mg/kg, iv measured after 2 to 720 mins by LC-tandem mass spectrometry analysis; assay type: ADME, organism-based; parameters: dose 1 mg/kg, route intravenous; conditions: in vivo
Outline: (§5)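 Male Sprague-Dawley rats (190-210 g), fasted 12 h, randomized into two groups: 1 mg/kg i.v. or 10 mg/kg p.o., both formulated in 10% DMSO/90% of 5% glucose water. Blood sampled at 2-720 min (i.v.) or 5-720 min (p.o.). Plasma protein-precipitated with methanol, caffeine internal standard, LC-MS/MS. Noncompartmental analysis; triplicate, ±SD.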

[16] = Drug level in plasma of nude mouse xenograted with human GIST5R cells at 100 mg/kg, po administered as single dose and measured at 4 hrs; assay type: ADME, organism-based; conditions: in vivo
Outline: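 GIST-5R xenograft nu/nu mice given a single 100 mg/kg oral dose; plasma drug concentration followed over a time course alongside tumor p-c-KIT, p-ERK and p-AKT.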

[17] = system: Mast/stem cell growth factor receptor Kit (Homo sapiens), P10721 [UNDEFINED MUTATION]; assay: Inhibition of c-KIT 560 to 578 deletion/T670I double mutant in human GIST5R cells assessed as reduction in AKT phosphorylation at S473 residue at 0.1 uM to 3 uM after 1 hr by Western blot analysis; assay type: cell-based; outline: as §1
[18] = AUC (0 to infinity) in Sprague-Dawley rat at 10 mg/kg, po measured after 5 to 720 mins by LC-tandem mass spectrometry analysis; assay type: ADME, organism-based; parameters: dose 10 mg/kg, route oral, time infinity; conditions: in vivo; outline: as §5
[19] = Half-life in mouse at 1 mg/kg, iv measured after 2 to 720 mins by LC-tandem mass spectrometry analysis; assay type: ADME, organism-based; conditions: in vivo; outline: as §2
[20] = biological target: T1, Mast/stem cell growth factor receptor Kit; assay: Inhibition of TEL fused wild type c-KIT T670I mutant (unknown origin) transfected in mouse BaF3 cells assessed as reduction in phosphorylation at Y823 residue after 2 hrs by Western blot analysis; assay type: cell-based
[21] = system: Mast/stem cell growth factor receptor Kit (Homo sapiens), P10721 [V559D]; assay: Inhibition of TEL fused c-KIT V559D mutant (unknown origin) transfected in mouse BAF3 cells assessed as growth inhibition after 72 hrs by CCK8 assay; assay type: cell-based; outline: as §4
Chain of Mast/stem cell growth factor receptor Kit (Homo sapiens), P10721 [V559D] (P10721 whole entry V559D, the tested form may be a part): as the sequence (P10721 whole entry, looked up, stated change not applied) above, with V559D counted along it

T1 sequence (P10721 26-976 T670I limits assumed): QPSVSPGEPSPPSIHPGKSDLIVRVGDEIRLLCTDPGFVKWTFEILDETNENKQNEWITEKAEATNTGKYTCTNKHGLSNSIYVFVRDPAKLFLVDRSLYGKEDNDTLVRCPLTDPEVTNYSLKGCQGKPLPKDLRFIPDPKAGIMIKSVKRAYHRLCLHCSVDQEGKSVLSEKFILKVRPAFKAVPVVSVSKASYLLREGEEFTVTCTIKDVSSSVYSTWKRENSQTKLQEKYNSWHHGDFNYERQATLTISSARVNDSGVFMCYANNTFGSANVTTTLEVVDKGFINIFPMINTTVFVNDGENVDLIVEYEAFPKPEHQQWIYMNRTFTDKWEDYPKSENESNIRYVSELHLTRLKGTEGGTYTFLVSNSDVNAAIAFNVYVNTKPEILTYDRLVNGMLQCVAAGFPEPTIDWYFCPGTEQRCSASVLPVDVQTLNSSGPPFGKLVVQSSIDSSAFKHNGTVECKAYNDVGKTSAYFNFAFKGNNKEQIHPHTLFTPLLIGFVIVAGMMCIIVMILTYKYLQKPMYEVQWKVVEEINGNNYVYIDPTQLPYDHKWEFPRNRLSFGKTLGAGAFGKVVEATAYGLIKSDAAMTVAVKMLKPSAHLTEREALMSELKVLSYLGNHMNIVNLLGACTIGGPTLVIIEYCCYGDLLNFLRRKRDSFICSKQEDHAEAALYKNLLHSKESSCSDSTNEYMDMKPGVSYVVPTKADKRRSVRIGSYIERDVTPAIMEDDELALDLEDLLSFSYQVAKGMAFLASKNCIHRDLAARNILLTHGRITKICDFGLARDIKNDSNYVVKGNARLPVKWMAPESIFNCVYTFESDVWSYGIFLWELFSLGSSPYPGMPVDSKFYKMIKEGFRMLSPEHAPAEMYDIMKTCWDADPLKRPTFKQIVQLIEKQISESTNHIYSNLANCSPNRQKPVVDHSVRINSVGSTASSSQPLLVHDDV

In the case of `O=C(CC(=O)Nc1ccc2c(/C=C/c3ccccn3)n[nH]c2c1)Nc1cccc(F)c1`, the EC50 [1] is reported as 77 nM, the inhibition [2] is reported as “Active” and the inhibition [3] is reported as “Active”. The AUC(0-t) [4] was 898 ng·h/mL, the Activity [5] was 0.2% and the inhibition [6] was “Active”. The inhibition in vivo at 100 mg/kg [7] was 83%, the GI50 [8] was 265 nM and the bioavailability [9] was 16.4%. For the same compound, the GI50 [10] was 31 nM, the GI50 [11] was 6060 nM and the inhibition [12] was “Dose-dependent effect”. For the same compound, the CL/F [13] was 113 mL/min/kg, the inhibition [14] was “Active” and the Cmax [15] was 378 ng/mL. The Drug uptake [16] was “Not Active”, the inhibition [17] was “Active” and the AUC(0-inf) [18] was 809 ng·h/mL. The half-life [19] was 4.9 h, the EC50 [20] was 34 nM and the GI50 [21] was 8 nM.

Source: ChEMBL document CHEMBL4304743, “Discovery of ( E)- N1-(3-Fluorophenyl)- N3-(3-(2-(pyridin-2-yl)vinyl)-1 H-indazol-6-yl)malonamide (CHMFL-KIT-033) as a Novel c-KIT T670I Mutant Selective Kinase Inhibitor for Gastrointestinal Stromal Tumors (GISTs)” (J Med Chem, 2019)
